Converted amounts (≈) assume the structure as drawn.
Assays:
[1] = system: Mycolicibacterium smegmatis; assay: Antimycobacterial activity against Mycobacterium smegmatis MC2 155 after 94 to 98 hrs by microdilution method; assay type: functional; conditions: str. MC2 155
Procedure, shortened: (§1)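 Microdilution in TSB broth. Inoculum from colonies grown 96 h on TSA, final 1×10^5 CFU/mL, aerobic 94–98 h at 37 °C, growth read on a plate reader, at least duplicate.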

[2] = system: Mycolicibacterium smegmatis; assay: Bactericidal activity against Mycobacterium smegmatis MC2 155 after 96 hrs by microdilution method; assay type: functional; conditions: str. MC2 155, 96 h; procedure, shortened: as §1
Bacillus subtilis [3] = assay: Bactericidal activity against Bacillus subtilis ATCC 6051 after 18 to 20 hrs by broth microdilution method; assay type: functional
Bacillus subtilis [4] = assay: Antibacterial activity against Bacillus subtilis ATCC 6051 after 18 to 20 hrs by broth microdilution method; assay type: functional
Procedure, shortened: (§2)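 Broth microdilution per EUCAST in LB broth. Inoculum from 20–24 h colonies by CLSI direct colony suspension (LB agar for E. coli), final 2×10^4 CFU/mL. Read after 18–20 h aerobic incubation at 37 °C on plate reader, at least one duplicate.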

[5] = Stability of the compound in water; assay type: physicochemical; conditions: buffer
Streptococcus pneumoniae [6] = assay: Bactericidal activity against Streptococcus pneumoniae R6 after 18 to 20 hrs by broth microdilution method; assay type: functional
Escherichia coli [7] = assay: Bactericidal activity against Escherichia coli D22 after 18 to 20 hrs by microdilution method; assay type: functional
Staphylococcus aureus [8] = assay: Bactericidal activity against methicillin-resistant Staphylococcus aureus USA300 after 18 to 20 hrs by microdilution method; assay type: functional
Procedure, shortened: (§3)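 EUCAST broth microdilution in LB broth. Inoculum prepared by direct colony suspension from 20–24 h LB agar (E. coli DH10β) or 5% sheep blood BHI agar (MRSA USA300) growth. Final inoculum 2×10^4 CFU/mL, 18–20 h aerobic at 37 °C, growth read on a plate reader, at least duplicate.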

Staphylococcus aureus [9] = assay: Induction of membrane integrity impairment in Staphylococcus aureus USA300 assessed as cells with intact membrane at 8 ug/ml measured after 30 mins by Baclight assay relative to control; assay type: functional
Procedure, shortened: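 LIVE/DEAD BacLight fluorescence assay. Live cells in 0.85% NaCl at OD600 0.2 were exposed to compound in DMSO for 30 min at 37 °C. Dye was then added and incubated 15 min in the dark at room temperature. Fluorescence read at ex 485 nm, em 530/630 nm. Intact membrane % came from a live/dead (isopropanol-killed) standard curve, at least triplicate, mean±SD.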

Staphylococcus aureus [10] = assay: Antibacterial activity against methicillin-resistant Staphylococcus aureus 1653 after 18 to 20 hrs by broth microdilution method; assay type: functional
Procedure, shortened: (§4)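 EUCAST broth microdilution in LB broth. Inoculum from 20–24 h colonies on 5% sheep blood BHI agar, final 3×10^4 CFU/mL, 18–20 h aerobic at 37 °C, plate reader, at least duplicate.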

Acinetobacter baumannii [11] = assay: Antibacterial activity against Acinetobacter baumannii ATCC BAA-1605 after 18 to 20 hrs by broth microdilution method; assay type: functional
Procedure, shortened: (§5)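 Broth microdilution per EUCAST in TSB broth. Inoculum prepared by CLSI direct colony suspension from 20–24 h TSA colonies, final 3×10^4 CFU/mL. Aerobic incubation for 18–20 h at 37 °C, growth read on plate reader, at least one duplicate.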

Pseudomonas aeruginosa [12] = assay: Antibacterial activity against Pseudomonas aeruginosa PA0001 after 18 to 20 hrs by broth microdilution method; assay type: functional
Procedure, shortened: (§6)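 EUCAST broth microdilution in LB broth. Inoculum from 20–24 h LB agar colonies (CLSI direct colony suspension), final 3×10^4 CFU/mL. Aerobic incubation 18–20 h at 37 °C, plate-reader read-out, at least one duplicate.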

Klebsiella pneumoniae [13] = assay: Antibacterial activity against Klebsiella pneumoniae ATCC 13882 after 18 to 20 hrs by broth microdilution method; assay type: functional; procedure, shortened: as §5
[14] = Stability of the compound in solid state; assay type: physicochemical
Acinetobacter baumannii [15] = assay: Antibacterial activity against Acinetobacter baumannii ATCC 19606 after 18 to 20 hrs by broth microdilution method; assay type: functional; conditions: ATCC 19606 = CIP 70.34 = JCM 6841; procedure, shortened: as §5
Streptococcus pneumoniae [16] = assay: Antibacterial activity against Streptococcus pneumoniae R6 after 18 to 20 hrs by broth microdilution method; assay type: functional
Procedure, shortened: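 Broth microdilution per EUCAST in BHI broth. Inoculum from colonies on BHI agar with 5% sheep blood, final 5×10^4 CFU/mL. Read after 18–20 h anaerobic incubation at 37 °C.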

[17] = Stability of the compound in organic solvent; assay type: physicochemical
Pseudomonas aeruginosa [18] = assay: Antibacterial activity against Pseudomonas aeruginosa ATCC 27853 after 18 to 20 hrs by broth microdilution method; assay type: functional; procedure, shortened: as §6
Klebsiella pneumoniae [19] = assay: Antibacterial activity against Klebsiella pneumoniae ATCC 700603 after 18 to 20 hrs by broth microdilution method; assay type: functional; procedure, shortened: as §5
Enterococcus faecalis [20] = assay: Antibacterial activity against vancomycin resistant Enterococcus faecalis 501 after 18 to 20 hrs by broth microdilution method; assay type: functional
Procedure, shortened: (§7)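 EUCAST microdilution in BHI broth. Inoculum from 20–24 h colonies on 5% sheep blood BHI agar, final 3×10^4 CFU/mL, 18–20 h aerobic at 37 °C, plate reader, at least duplicate.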

Staphylococcus aureus [21] = assay: Antibacterial activity against methicillin-resistant Staphylococcus aureus USA300 after 18 to 20 hrs by microdilution method; assay type: functional; procedure, shortened: as §3
Escherichia coli [22] = assay: Antibacterial activity against Escherichia coli D22 after 18 to 20 hrs by microdilution method; assay type: functional; procedure, shortened: as §2
Escherichia coli [23] = assay: Antibacterial activity against N43 CGSC 5583 knock out Escherichia coli after 18 to 20 hrs by microdilution method; assay type: functional; procedure, shortened: as §2
Enterococcus faecalis [24] = assay: Bactericidal activity against vancomycin resistant Enterococcus faecalis 501 after 18 to 20 hrs by broth microdilution method; assay type: functional; procedure, shortened: as §7
Escherichia coli [25] = assay: Bactericidal activity against Escherichia coli DH10beta harboring pHuLUC3 after 18 to 20 hrs by microdilution method; assay type: functional; procedure, shortened: as §3
Staphylococcus aureus [26] = assay: Bactericidal activity against methicillin-resistant Staphylococcus aureus 1653 after 18 to 20 hrs by broth microdilution method; assay type: functional; procedure, shortened: as §4
[27] = Solubility of the compound in water; assay type: physicochemical; conditions: buffer
Escherichia coli [28] = assay: Antibacterial activity against Escherichia coli DH10beta harboring pHuLUC3 after 18 to 20 hrs by microdilution method; assay type: functional; procedure, shortened: as §3
Saccharomyces cerevisiae = assay: Antibacterial activity against Saccharomyces cerevisiae after 18 to 20 hrs by microdilution method
Procedure, shortened: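 Microdilution in YEP broth against wild-type yeast grown on YEP agar. Final inoculum 1×10^5 CFU/mL. Read after 18–20 h aerobic incubation at 30 °C on plate reader, at least one duplicate.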

[29] = Stability in PBS buffer at pH 7.4 NMR method; assay type: physicochemical
[30] = Stability in PBS buffer at pH 7.4 by TLC method; assay type: physicochemical
[31] = Stability in pH 7.4 DMSOd6/PBS buffer assessed as glutathione reactivity incubated for 24 hrs by 1H NMR spectroscopic method; assay type: physicochemical; conditions: pH 7.4, 24 h
Procedure, shortened: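 Equimolar reduced glutathione and compound were incubated at room temperature in DMSO-d6/phosphate buffer pH 7.4 (1:1, v/v). The mixture was monitored by NMR.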

O=C(CCl)N(/N=N/c1ccc([N+](=O)[O-])cc1C(F)(F)F)c1ccc([N+](=O)[O-])cc1C(F)(F)F
MIC [1]: 32 µg/mL (≈ 64 µM)
MBC [2]: > 128 µg/mL
MBC (Bacillus subtilis [3]): 4 µg/mL (≈ 8 µM)
MIC (Bacillus subtilis [4]): 0.0312 µg/mL (≈ 0.0625 µM)
Stability [5]: Stable
MBC (Streptococcus pneumoniae [6]): 0.125 µg/mL (≈ 0.25 µM)
MBC (Escherichia coli [7]): 16 µg/mL (≈ 32 µM)
MBC (Staphylococcus aureus [8]): 2 µg/mL (≈ 4 µM)
Activity (Staphylococcus aureus [9]): 100%
MIC (Staphylococcus aureus [10]): 0.03 µg/mL (≈ 0.06 µM)
MIC (Acinetobacter baumannii [11]): > 128 µg/mL
MIC (Pseudomonas aeruginosa [12]): > 128 µg/mL
MIC (Klebsiella pneumoniae [13]): > 128 µg/mL
Stability [14]: Stable
MIC (Acinetobacter baumannii [15]): > 128 µg/mL
MIC (Streptococcus pneumoniae [16]): 0.0312 µg/mL (≈ 0.0625 µM)
Stability [17]: Stable
MIC (Pseudomonas aeruginosa [18]): > 128 µg/mL
MIC (Klebsiella pneumoniae [19]): > 128 µg/mL
MIC (Enterococcus faecalis [20]): 1 µg/mL (≈ 2 µM)
MIC (Staphylococcus aureus [21]): 2 µg/mL (≈ 4 µM)
MIC (Escherichia coli [22]): 0.5 µg/mL (≈ 1 µM)
MIC (Escherichia coli [23]): > 128 µg/mL
MBC (Enterococcus faecalis [24]): > 128 µg/mL
MBC (Escherichia coli [25]): > 128 µg/mL
MBC (Staphylococcus aureus [26]): 0.5 µg/mL (≈ 1 µM)
solubility [27]: Soluble
MIC (Escherichia coli [28]): 128 µg/mL (≈ 256 µM)
MIC (Saccharomyces cerevisiae): > 128 µg/mL

O=[N+]([O-])c1ccc(/N=N/Nc2ccc([N+](=O)[O-])cc2C(F)(F)F)c(C(F)(F)F)c1
Stability [29]: Stable
Stability [30]: Stable

O=[N+]([O-])c1ccc(/N=N/[N-]c2ccc([N+](=O)[O-])cc2C(F)(F)F)c(C(F)(F)F)c1.[K+]
Stability [5]: Stable
Stability [14]: Stable
Stability [29]: Stable
Stability [17]: Stable
Stability [30]: Stable
Stability [31]: Stable
solubility [27]: Soluble

Source: ChEMBL document CHEMBL3994613, “Diaryltriazenes as antibacterial agents against methicillin resistant Staphylococcus aureus (MRSA) and Mycobacterium smegmatis” (Eur J Med Chem, 2017)
